Assay results taken from ChEMBL document CHEMBL1122788, “Quantitative relationships between alpha-adrenergic activity and binding affinity of alpha-adrenoceptor agonists and antagonists” (J Med Chem, 1984).
Blank lines part the entries; values can stand above or below the compound they belong to.

What was measured:
[1] = target: T1, Adrenergic receptor alpha-2 (Rattus norvegicus, UniProt P22086+P19328+P22909); assay: Inhibition of specific [3H]clonidine binding (0.4 nM) to rat brain membranes alpha2 adrenoceptor; type: cell membranes, Membrane
T1 sequence (P22086 whole entry): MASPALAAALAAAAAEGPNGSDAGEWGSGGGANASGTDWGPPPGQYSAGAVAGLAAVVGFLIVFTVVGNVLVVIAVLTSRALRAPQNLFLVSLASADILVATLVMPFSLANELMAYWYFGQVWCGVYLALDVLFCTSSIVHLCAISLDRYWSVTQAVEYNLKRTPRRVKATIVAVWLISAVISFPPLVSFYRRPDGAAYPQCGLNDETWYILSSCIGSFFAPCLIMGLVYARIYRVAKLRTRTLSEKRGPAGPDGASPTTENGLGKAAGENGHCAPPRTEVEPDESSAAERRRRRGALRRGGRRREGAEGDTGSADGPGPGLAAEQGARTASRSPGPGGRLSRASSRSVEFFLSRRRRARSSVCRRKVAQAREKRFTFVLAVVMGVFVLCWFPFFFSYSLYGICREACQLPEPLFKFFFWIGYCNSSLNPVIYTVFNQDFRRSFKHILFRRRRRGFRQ
T1 sequence (P19328 whole entry): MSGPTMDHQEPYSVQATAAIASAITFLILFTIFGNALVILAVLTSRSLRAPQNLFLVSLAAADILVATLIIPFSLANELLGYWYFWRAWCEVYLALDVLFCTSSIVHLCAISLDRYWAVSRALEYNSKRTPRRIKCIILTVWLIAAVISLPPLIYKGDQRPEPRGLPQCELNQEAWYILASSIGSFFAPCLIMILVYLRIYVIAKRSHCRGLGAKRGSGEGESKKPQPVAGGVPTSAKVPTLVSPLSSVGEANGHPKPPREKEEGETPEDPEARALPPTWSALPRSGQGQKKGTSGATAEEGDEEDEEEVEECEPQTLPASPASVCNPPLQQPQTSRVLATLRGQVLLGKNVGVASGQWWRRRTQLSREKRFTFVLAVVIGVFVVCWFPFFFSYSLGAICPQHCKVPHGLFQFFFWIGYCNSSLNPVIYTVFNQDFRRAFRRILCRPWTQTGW
T1 sequence (P22909 whole entry): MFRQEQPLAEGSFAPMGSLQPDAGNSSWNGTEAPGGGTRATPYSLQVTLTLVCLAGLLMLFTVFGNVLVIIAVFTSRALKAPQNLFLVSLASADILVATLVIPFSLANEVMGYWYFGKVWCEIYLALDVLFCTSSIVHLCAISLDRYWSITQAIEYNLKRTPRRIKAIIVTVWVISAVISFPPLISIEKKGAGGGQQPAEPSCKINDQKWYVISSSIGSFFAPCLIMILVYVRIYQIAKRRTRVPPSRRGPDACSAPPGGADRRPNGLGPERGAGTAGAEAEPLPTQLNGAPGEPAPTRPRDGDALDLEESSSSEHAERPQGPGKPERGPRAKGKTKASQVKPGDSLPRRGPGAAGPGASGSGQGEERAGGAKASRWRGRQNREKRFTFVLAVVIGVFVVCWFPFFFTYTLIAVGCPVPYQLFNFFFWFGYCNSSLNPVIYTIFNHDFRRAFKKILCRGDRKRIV

[2] = target: T1, Adrenergic receptor alpha-2; assay: Antagonist activity against B-HT 933-induced alpha-2-adrenoceptor-mediated vasoconstriction in pithed normotensive rats; type: functional
[3] = target: T1, Adrenergic receptor alpha-2; assay: Inhibition of specific [3H]-clonidine binding (0.4 nM) to rat brain membranes alpha-2 adrenoceptor; 2.8*10e-7; type: cell membranes, Membrane
[4] = target: Adrenergic receptor alpha-2 (Homo sapiens) (UniProt P08913+P18825+P18089); settings: Oryctolagus cuniculus
[5] = target: T1, Adrenergic receptor alpha-2; assay: Binding affinity against Alpha-2 adrenergic receptor is the ability to inhibit the specific [3H]clonidine binding (0.4 nM) to rat isolated brain membranes by 50% was reported; 2.5*10e-9; type: tissue-based, Membrane
[6] = target: T2, Adrenergic receptor alpha-1 (Rattus norvegicus, UniProt P15823+P23944+P43140); assay: Binding affinity against alpha-1 adrenergic receptor is the ability to inhibit the specific [3H]prazosin binding (0.2 nM) to rat isolated brain membranes by 50% was reported; 6.6*10e-7; type: tissue-based, Membrane
T2 sequence (P15823 whole entry): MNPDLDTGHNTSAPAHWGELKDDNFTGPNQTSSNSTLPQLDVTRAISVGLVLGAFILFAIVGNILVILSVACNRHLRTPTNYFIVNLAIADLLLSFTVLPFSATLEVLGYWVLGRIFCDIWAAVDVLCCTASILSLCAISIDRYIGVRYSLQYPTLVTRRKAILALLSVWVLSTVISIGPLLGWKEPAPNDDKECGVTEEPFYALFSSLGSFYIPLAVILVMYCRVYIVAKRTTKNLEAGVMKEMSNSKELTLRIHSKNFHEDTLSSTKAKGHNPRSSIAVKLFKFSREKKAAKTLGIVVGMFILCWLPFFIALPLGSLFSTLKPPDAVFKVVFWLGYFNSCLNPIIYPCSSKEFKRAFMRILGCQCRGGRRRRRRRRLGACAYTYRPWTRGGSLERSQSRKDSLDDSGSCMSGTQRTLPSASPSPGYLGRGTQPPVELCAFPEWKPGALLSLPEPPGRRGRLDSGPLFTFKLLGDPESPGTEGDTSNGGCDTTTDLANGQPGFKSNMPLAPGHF
T2 sequence (P23944 whole entry): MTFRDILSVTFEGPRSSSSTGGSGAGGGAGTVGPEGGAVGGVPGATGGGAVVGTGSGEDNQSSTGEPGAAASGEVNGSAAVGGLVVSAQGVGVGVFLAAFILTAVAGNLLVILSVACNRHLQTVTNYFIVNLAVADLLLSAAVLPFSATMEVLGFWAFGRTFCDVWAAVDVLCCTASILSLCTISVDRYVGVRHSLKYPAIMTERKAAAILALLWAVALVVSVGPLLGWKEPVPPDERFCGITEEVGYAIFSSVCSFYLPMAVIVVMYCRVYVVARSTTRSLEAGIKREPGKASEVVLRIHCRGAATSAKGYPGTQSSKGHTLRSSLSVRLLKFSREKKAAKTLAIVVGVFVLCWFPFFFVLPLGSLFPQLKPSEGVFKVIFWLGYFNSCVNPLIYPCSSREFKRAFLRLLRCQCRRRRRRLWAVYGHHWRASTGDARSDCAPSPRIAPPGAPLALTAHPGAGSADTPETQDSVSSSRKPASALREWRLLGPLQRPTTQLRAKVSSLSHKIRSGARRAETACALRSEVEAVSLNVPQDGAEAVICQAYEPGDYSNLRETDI
T2 sequence (P43140 whole entry): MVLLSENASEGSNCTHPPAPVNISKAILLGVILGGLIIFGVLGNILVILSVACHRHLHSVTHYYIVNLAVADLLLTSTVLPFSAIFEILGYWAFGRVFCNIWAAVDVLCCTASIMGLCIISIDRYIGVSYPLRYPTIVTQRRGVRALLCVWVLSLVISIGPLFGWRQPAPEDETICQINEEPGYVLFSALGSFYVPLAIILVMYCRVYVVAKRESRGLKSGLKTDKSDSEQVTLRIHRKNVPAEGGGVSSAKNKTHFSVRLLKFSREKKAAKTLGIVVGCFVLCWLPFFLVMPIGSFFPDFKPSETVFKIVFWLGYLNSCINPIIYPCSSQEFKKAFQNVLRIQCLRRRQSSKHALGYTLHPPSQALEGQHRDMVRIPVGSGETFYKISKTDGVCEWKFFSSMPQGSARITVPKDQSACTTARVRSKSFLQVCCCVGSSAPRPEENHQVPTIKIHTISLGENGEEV
How it was run: (§1)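 Brain membranes were prepared from male Wistar rats (200–250 g, cerebellum removed) in ice-cold 50 mmol/L Tris-HCl, pH 7.7, with two 50000g spins, and used at 1 mg/mL protein (Lowry). […] Bound label was collected by vacuum filtration and counted. IC50 came from log probit analysis.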

Rattus norvegicus [7] = assay: Hypertensive activity (increase in arterial pressure to 60 mmHg)) after i.v. administration to pithed rats.
Rattus norvegicus [8] = assay: Hypotensive activity (25% decrease in arterial pressure) after i.v. administration to anesthetized normotensive rats.
[9] = target: T1, Adrenergic receptor alpha-2; assay: Binding affinity against Alpha-2 adrenergic receptor is the ability to inhibit the specific [3H]clonidine binding (0.4 nM) to rat isolated brain membranes by 50% was reported; 3.0*10e-8; type: tissue-based, Membrane
[10] = target: T2, Adrenergic receptor alpha-1; assay: Binding affinity against alpha-1 adrenergic receptor is the ability to inhibit the specific [3H]prazosin binding (0.2 nM) to rat isolated brain membranes by 50% was reported; 1.6*10e-6; type: tissue-based, Membrane; how it was run: as §1
[11] = target: T1, Adrenergic receptor alpha-2; assay: Binding affinity against Alpha-2 adrenergic receptor is the ability to inhibit the specific [3H]-clonidine binding (0.4 nM) to rat isolated brain membranes by 50% was reported; 1*10e-6; type: tissue-based, Membrane
How it was run: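 Whole rat brain (minus cerebellum) from male Wistar rats (200–250 g), homogenized in ice-cold 50 mM Tris-HCl pH 7.7 and washed twice at 50000g. […] Bound ligand was collected by rapid filtration and counted. IC50 was derived by log-probit analysis.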

[12] = target: T2, Adrenergic receptor alpha-1; assay: Binding affinity against alpha-1 adrenergic receptor is the ability to inhibit the specific [3H]prazosin binding (0.2 nM) to rat isolated brain membranes by 50% was reported; 6.5*10e-5; parameters: species or system Membrane

IC50 [1]: 140 nM
pA2 [2]: 6.23
Structure (SMILES): c1ccc2c(c1)OCC(CN1CCCCC1)O2 (stereo unspecified) [PIPEROXAN]

IC50 [3]: 280 nM
pA2 [2]: 5.82
pC30 [4]: 6.15
Structure (SMILES): c1ccc(CC2=NCCN2)cc1 [TOLAZOLINE]

IC50 [5]: 2.5 nM
IC50 [6]: 660 nM
Structure (SMILES): CC(Oc1c(Cl)cccc1Cl)C1=NCCN1 (stereo unspecified) [LOFEXIDINE]
pC60 (Rattus norvegicus [7]): 1.99 uM kg-1
pC25 (Rattus norvegicus [8]): 2.09 uM kg-1

IC50 [9]: 30 nM
IC50 [10]: 1.6 µM
Structure (SMILES): c1ccc2c(c1)CCCC2C1=NCCN1 (stereo unspecified) [TETRAHYDROZOLINE]
pC60 (Rattus norvegicus [7]): 0.9 uM kg-1
pC25 (Rattus norvegicus [8]): -0.16 uM kg-1

Structure (SMILES): Cn1cc2c(NC3=NCCN3)cccc2n1 [INDANIDINE]
IC50 [11]: 1000 nM
IC50 [12]: 65 µM
pC60 (Rattus norvegicus [7]): -0.24 uM kg-1
